Measurements: publication PMC5308917 (Science translational medicine, 2017)
Where no end group is shown, it is not given here.

What was measured:
[1] = tested on: VEGFR2; assay: Proteasomal inhibition by lactacystin and total VEGFR2; type: cell-based, human; settings: 5 μM lactacystin with varying concentrations of AXT107
[2] = Fundus photography after intravitreous injection; type: in vivo, rabbit (Dutch Belted)
In short: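 Rabbits anaesthetized with IM ketamine (25 mg/kg) and xylazine (2.5 mg/kg), pupils dilated with 2.5% phenylephrine, conjunctiva cleaned with 5% povidone-iodine. Intravitreous injection of 50 μg test compound (or 500 μg comparator) in one eye and vehicle in the fellow eye. Fundus photographs taken 2 and 30 days after injection.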

[3] = Non-GLP safety studies after intravitreous injection; type: in vivo, rabbit; settings: independent Clinical Research Organization
[4] = biological target: integrin αvβ3 (Homo sapiens, UniProt P05106+P06756); assay: Fluorescence anisotropy, integrin αvβ3; type: binding
In short: (§1)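 FAM-labelled test compound (10 nM, dissolved in DMSO; final DMSO 0.0005%) mixed with 0–75 nM soluble recombinant heterodimeric integrin in 50 mM tris pH 7.5, 1 mM CaCl2, 1 mM MgCl2, 100 mM NaCl. Incubated on ice at least 30 min to reach equilibrium. Anisotropy read with vertically polarized excitation at 470 nm, detecting vertical and horizontal emission at 540 nm.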

[5] = biological target: integrin α5β1 (Homo sapiens, UniProt P05556+P08648); assay: Fluorescence anisotropy, integrin α5β1; type: binding
In short: as §1

[6] = tested on: VEGF-induced vascular leakage; assay: VEGF-induced leakage in rabbit eyes; type: in vivo, rabbit (Dutch Belted)
In short: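 A single intravitreous dose of test compound (50 μg) or comparator (500 μg) was given in one eye, with vehicle in the fellow eye. VEGF (10 μg) was injected into both eyes on day 23, VFP done day 30, eyes rescanned without fluorescein day 43, VEGF (10 μg) reinjected both eyes day 53, VFP day 60. For VFP, 15 mg sodium fluorescein was given via ear vein. After 1 h, fluorescence was scanned retina-to-cornea, taking the AUC 5–7 mm in front of the retina.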

[7] = biological target: 5-carboxyfluorescein (5-FAM)-labeled AXT107; assay: fluorescence polarisation

Sequence of integrin α5β1 (P08648 42-995 limits assumed): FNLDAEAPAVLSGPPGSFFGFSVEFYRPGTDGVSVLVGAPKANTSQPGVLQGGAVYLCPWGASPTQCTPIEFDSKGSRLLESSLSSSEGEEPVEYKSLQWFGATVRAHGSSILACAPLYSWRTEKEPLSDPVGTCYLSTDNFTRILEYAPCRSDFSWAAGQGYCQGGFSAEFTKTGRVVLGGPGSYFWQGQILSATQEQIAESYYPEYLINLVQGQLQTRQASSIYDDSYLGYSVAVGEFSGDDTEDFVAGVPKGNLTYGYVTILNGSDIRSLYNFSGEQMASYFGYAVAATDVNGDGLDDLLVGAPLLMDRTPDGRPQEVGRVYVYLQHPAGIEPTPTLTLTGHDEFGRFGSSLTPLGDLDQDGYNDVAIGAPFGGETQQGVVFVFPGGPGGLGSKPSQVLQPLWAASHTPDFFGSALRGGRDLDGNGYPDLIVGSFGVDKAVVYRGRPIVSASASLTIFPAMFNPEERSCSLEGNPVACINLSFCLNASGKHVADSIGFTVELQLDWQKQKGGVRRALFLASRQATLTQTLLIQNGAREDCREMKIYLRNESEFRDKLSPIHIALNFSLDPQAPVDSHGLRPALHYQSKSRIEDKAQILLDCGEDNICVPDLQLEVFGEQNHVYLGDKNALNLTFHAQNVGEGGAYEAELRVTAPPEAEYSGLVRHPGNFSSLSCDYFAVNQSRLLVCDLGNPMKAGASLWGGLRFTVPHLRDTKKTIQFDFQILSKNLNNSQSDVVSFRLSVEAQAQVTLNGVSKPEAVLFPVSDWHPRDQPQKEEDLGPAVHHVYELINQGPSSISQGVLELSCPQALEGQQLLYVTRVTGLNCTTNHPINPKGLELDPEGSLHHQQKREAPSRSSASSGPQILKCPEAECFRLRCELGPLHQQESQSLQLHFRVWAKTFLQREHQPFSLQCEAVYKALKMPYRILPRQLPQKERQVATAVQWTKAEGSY
Sequence of integrin α5β1 (P05556 21-728 limits assumed): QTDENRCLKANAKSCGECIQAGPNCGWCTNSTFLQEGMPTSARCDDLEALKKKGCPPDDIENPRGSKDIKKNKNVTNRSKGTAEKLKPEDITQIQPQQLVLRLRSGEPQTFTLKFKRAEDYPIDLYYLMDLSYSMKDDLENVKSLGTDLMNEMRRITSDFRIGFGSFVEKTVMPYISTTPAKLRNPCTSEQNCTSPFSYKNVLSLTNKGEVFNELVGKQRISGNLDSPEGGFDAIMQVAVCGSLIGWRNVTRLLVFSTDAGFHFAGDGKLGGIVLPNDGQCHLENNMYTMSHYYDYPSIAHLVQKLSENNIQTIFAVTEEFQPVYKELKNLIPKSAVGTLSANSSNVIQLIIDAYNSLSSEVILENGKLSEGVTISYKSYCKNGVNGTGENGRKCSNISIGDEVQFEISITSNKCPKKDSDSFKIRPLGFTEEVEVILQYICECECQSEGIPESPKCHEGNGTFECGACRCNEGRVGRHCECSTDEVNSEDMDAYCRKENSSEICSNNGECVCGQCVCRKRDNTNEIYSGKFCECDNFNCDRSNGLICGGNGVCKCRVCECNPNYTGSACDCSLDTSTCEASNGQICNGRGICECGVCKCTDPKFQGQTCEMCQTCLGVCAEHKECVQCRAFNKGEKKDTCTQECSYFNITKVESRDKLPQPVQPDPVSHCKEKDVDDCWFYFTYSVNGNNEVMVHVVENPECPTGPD
Sequence of integrin αvβ3 (P06756 31-992 limits assumed): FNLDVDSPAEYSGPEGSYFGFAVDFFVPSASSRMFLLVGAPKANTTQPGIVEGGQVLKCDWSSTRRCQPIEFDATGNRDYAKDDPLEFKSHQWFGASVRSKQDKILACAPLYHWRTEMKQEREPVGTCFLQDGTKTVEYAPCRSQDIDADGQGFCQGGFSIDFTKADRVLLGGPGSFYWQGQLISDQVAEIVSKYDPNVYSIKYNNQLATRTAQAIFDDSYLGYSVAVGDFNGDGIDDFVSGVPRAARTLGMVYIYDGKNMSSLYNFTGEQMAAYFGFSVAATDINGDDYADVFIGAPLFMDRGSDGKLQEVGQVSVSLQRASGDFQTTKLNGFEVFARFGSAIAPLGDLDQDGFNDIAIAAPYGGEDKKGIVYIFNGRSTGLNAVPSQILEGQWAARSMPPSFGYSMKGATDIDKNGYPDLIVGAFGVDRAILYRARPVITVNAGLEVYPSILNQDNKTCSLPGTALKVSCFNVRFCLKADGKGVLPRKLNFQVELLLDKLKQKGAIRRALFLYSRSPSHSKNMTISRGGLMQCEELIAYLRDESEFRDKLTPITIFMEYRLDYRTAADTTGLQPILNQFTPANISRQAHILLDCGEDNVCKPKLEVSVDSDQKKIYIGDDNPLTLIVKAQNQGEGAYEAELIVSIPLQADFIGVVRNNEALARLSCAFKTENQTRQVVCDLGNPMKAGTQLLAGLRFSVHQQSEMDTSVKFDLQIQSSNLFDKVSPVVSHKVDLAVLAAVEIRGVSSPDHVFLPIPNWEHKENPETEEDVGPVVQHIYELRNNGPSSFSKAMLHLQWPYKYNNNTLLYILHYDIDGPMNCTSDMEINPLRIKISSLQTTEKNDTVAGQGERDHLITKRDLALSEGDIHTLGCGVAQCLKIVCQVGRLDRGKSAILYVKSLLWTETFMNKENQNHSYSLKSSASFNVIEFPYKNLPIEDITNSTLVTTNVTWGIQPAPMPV
Sequence of integrin αvβ3 (P05106 27-718 limits assumed): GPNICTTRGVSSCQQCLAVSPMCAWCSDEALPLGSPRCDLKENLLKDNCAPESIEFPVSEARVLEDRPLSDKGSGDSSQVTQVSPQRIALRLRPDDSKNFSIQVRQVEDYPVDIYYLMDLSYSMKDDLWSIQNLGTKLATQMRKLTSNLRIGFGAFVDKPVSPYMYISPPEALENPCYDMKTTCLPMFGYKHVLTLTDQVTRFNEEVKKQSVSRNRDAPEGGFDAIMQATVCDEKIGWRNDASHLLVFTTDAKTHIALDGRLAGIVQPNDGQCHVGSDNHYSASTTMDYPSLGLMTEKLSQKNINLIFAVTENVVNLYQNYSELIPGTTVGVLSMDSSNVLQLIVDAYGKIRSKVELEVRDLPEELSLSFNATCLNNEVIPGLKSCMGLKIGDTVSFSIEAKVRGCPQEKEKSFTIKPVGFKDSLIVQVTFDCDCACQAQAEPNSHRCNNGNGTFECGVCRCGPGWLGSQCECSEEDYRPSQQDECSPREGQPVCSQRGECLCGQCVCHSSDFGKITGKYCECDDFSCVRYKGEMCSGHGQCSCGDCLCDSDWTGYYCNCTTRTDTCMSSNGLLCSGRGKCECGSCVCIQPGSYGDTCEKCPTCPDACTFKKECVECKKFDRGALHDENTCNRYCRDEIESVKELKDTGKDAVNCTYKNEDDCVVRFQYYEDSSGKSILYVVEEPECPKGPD

## CC(=O)N[C@@H](CSC(=O)[C@]1([C@@H](O)C(C)C)NC(=O)[C@H](C)[C@@H]1O)C(=O)O [lactacystin]
[1]
  AXT107-induced degradation of VEGFR2: reduced AXT107-induced degradation of VEGFR2

## LRRFSTAPFAFIDINDVINF [AXT107]
[2]; 50 μg intravitreous, 30 days after injection
  gel-like depot in inferior vitreous, persistence: still present in the same location 30 days after injection
[2]; after intraocular injection, inferior vitreous
  dissipation of gel-like depot: slowly dissipates over months
[3]
  intraocular pressure: no increase in intraocular pressure
  ocular media in the visual axis: no degradation of the ocular media in the visual axis
  retinal toxicity: no retinal toxicity
[4]
  Kd: 1.29 nM
[5]
  Kd: 2.21 nM

## aflibercept: a VEGF-neutralizing protein, which is standard care for patients with NVAMD
[6]; 50 μg of AXT107 or 500 μg of aflibercept, VEGF rechallenge (10 μg) on day 53
  fluorescein in the mid-vitreous, day 60 (representative VFP scans): higher levels
[6]; 50 μg of AXT107 versus 500 μg of aflibercept, P < 0.05
  leakage remaining at 60 days: 100%
[6]; 500 μg of aflibercept, VEGF rechallenge (10 μg) on day 53, VFP day 60
  leakage vs fellow eye controls, day 60 (in words): not significantly reduced

## soluble, recombinant α5β1 heterodimeric integrin (from UniProt P08648 42-1049; P05556 21-728) (complex)
[7]
  Kd: 2.21 nM

## soluble, recombinant αvβ3 heterodimeric integrin (from UniProt P06756 31-1048; P05106 27-718) (complex)
[7]
  Kd: 1.29 nM
